# In PMC5361402 (Diabetes, 2014):
# Tests used:
# [1] = cited from earlier work
# conscious dogs = assay: Euglycemic clamp with tracer and hepatic balance measurements in conscious dogs; assay type: in vivo, dog; settings: control group (regular human insulin 0.11 nmol/kg/h iv, n=6)
# Summary of the method: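 Conscious dogs had 30 min of basal sampling (90–120 min), then a 5-h euglycemic clamp (120–420 min). Somatostatin and regular human insulin (no priming dose) were given by peripheral vein, glucagon intraportally at basal 0.5 ng ⋅ kg−1 ⋅ min−1, and glucose infused to hold euglycemia. [3H]glucose tracer; Ra from Mari circulatory model; hepatic organ-balance calculations; triglycerides assayed spectrophotometrically; n = 6.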
# [2] = Plasma insulin / serum LY concentrations and organ extraction during the clamp; assay type: in vivo, dog
# [3] = test system: patients with type 1 and type 2 diabetes; settings: phase II, patients previously treated with other basal insulins; cited from earlier work
# [4] = cited from earlier work; remark: listed apart in the source
# [5] = regular insulin 0.11 nmol/kg/h iv during the clamp, dog
substance,measurement,setting,value
insulin degludec,T1/2 relative to that of glargine,[1],approximately two times
regular insulin: regular human insulin infused via peripheral vein in the control group,Change from baseline in net hepatic glucose balance by 420 min,conscious dogs,10.3 ± 1.4 µmol ⋅ kg^-1 ⋅ min^−1
same,Fall of arterial plasma triglyceride concentration below baseline by 420 min,conscious dogs,~ 40%
same,Increase in non-HGU over the basal rate in the final hour,conscious dogs,11.1 ± 4.5 µmol ⋅ kg^−1 ⋅ min^−1
same,Time to NEFA nadir after the start of the clamp period,conscious dogs,≤ 90 min
same,Nadir of NEFA concentrations,conscious dogs; arterial plasma,271 ± 57 µmol/L
same,Fall from basal in endogenous glucose Ra by the final hour,conscious dogs; tracer-determined,8.9 ± 1.9 µmol ⋅ kg^−1 ⋅ min^−1
same,Portal vein insulin concentration during the clamp,"[2]; control group (regular human insulin 0.11 nmol/kg/h iv, n=6)",~ 50 % of basal
same,Fractional hepatic extraction,[2]; [5],50 ± 3%
same,Fractional renal extraction,[2]; [5],61 ± 3%
insulin glargine,Body weight change,[3],modest weight gain
insulin: endogenously secreted insulin to which the liver is exposed,Hepatic extraction of the insulin to which the liver is exposed,[4],50–60%
